Source: ChEMBL document CHEMBL5104108, “Concise synthesis and biological activity evaluation of novel pyrazinyl-aryl urea derivatives against several cancer cell lines, which can especially induce T24 apoptotic and necroptotic cell death” (RSC Med Chem, 2022)
Activity calls are given as the source filed them. No cut-off for these calls is given here.

Key:
[1] = tested on: HepG2; test: Antiproliferative activity against human HepG2 cells measured after 48 hrs by MTT assay; type: functional, cell-based; conditions: HepG2, 48 h
Method in brief: (§1)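 Cells seeded 5 × 10^3 per well, grown overnight at 37 °C, then exposed to compound at final 1–40 μM (1, 2.5, 5, 7.5, 10, 12.5, 15, 20, 30, 40 μM) for the stated period. MTT added, 4 h at 37 °C, formazan dissolved in DMSO, absorbance read. IC50 = concentration killing 50% of cells relative to untreated control; mean ± S.D. of four independent experiments.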

[2] = tested on: MGC-803; test: Antiproliferative activity against human MGC-803 cells measured after 48 hrs by MTT assay; type: functional, cell-based; conditions: MGC-803, 48 h; method in brief: as §1
[3] = tested on: T-24; test: Antiproliferative activity against human T24 cells measured after 48 hrs by MTT assay; type: functional, cell-based; conditions: T-24, 48 h; method in brief: as §1
[4] = Antiproliferative activity against human HCV-29 cells measured after 48 hrs by MTT assay; type: functional, cell-based; conditions: HCV-29, 48 h; method in brief: as §1
[5] = Selectivity index, ratio IC50 for antiproliferative activity against human HCV-29 cells over IC50 for antiproliferative activity against human T24 cells; type: toxicity, cell-based; conditions: HCV-29 cells versus T24 cells
Method in brief: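 MTT assay, 48 h exposure at final 1–40 μM in T24 and normal bladder epithelial HCV29 cells (5 × 10^3/well, seeded overnight, 37 °C). MTT added for 4 h and formazan dissolved in DMSO. IC50 taken relative to untreated control, four parallel samples. SI = IC50(HCV29)/IC50(T24).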

[6] = tested on: T-24; test: Down-regulation of RIPK1 expression in human T24 cells at 7.5 to 10 uM measured after 16 hrs by Western blot analysis; type: functional, cell-based; conditions: dose 7.5-10 µM
Method in brief: (§2)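 T24 cells co-incubated 16 h with or without Nec-1 (60 μM). Lysates quantified by BCA, 40 μg protein resolved by SDS-PAGE, transferred to PVDF, probed with primary and peroxidase-conjugated secondary antibodies, detected by ECL. Band gray values normalized to β-actin loading control.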

[7] = tested on: T-24; test: Down-regulation of RIPK2 expression in human T24 cells at 7.5 to 10 uM measured after 16 hrs by Western blot analysis; type: functional, cell-based; conditions: dose 7.5-10 µM; method in brief: as §2
[8] = tested on: T-24; test: Down-regulation of RIPK3 expression in human T24 cells at 7.5 to 10 uM measured after 16 hrs by Western blot analysis; type: functional, cell-based; conditions: dose 7.5-10 µM; method in brief: as §2
[9] = tested on: T-24; test: Down-regulation of MLKL expression in human T24 cells at 7.5 to 10 uM measured after 16 hrs by Western blot analysis; type: functional, cell-based; conditions: dose 7.5-10 µM; method in brief: as §2
[10] = tested on: T-24; test: Down-regulation of p-RIPK1 expression in human T24 cells at 7.5 to 10 uM measured after 16 hrs by Western blot analysis; type: functional, cell-based; conditions: dose 7.5-10 µM; method in brief: as §2
[11] = tested on: T-24; test: Down-regulation of p-RIPK3 expression in human T24 cells at 7.5 to 10 uM measured after 16 hrs by Western blot analysis; type: functional, cell-based; conditions: dose 7.5-10 µM; method in brief: as §2
[12] = tested on: T-24; test: Down-regulation of p-MLKL expression in human T24 cells at 7.5 to 10 uM measured after 16 hrs by Western blot analysis; type: functional, cell-based; conditions: dose 7.5-10 µM; method in brief: as §2
[13] = Cmax in Sprague-Dawley rat at 12 mg/kg, IG measured HPLC analysis; type: ADME, organism-based; design: dose 12 mg/kg, route ig; conditions: in vivo, po
[14] = Tmax in Sprague-Dawley rat at 12 mg/kg, IG measured HPLC analysis; type: ADME, organism-based; conditions: in vivo, po
Method in brief: (§3)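 Fasted (12 h) male-unspecified Sprague-Dawley rats (250 ± 20 g), n = 6 per group. Single intragastric dose of suspension (2 mg mL−1 in Tween 80/0.9% NaCl 1.5:5 v/v). Orbital blood drawn at 0.5–48 h and plasma assayed by reversed-phase C18 HPLC-UV. One-compartment fit, weight 1.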

[15] = AUC (0 to 48 hrs) in Sprague-Dawley rat at 12 mg/kg, IG measured HPLC analysis; type: ADME, organism-based; design: time < 48 hr, dose 12 mg/kg, route ig; conditions: in vivo, po
[16] = AUMC in Sprague-Dawley rat at 12 mg/kg, IG measured HPLC analysis; type: ADME, organism-based; conditions: in vivo, po
[17] = Absorption rate constant in Sprague-Dawley rat at 12 mg/kg, IG measured HPLC analysis; type: ADME, organism-based; conditions: in vivo, po
[18] = Clearance in Sprague-Dawley rat at 12 mg/kg, IG measured HPLC analysis; type: ADME, organism-based; conditions: in vivo, po
[19] = Half-life in Sprague-Dawley rat at 12 mg/kg, IG measured HPLC analysis; type: ADME, organism-based; conditions: in vivo, po
[20] = MRT (0 to 48 hrs) in Sprague-Dawley rat at 12 mg/kg, IG measured HPLC analysis; type: ADME, organism-based; conditions: in vivo, po; method in brief: as §3

SMILES	IC50 [1]	IC50 [2]	IC50 [3]	IC50 [4]	SI [5]	other results
CCc1ccccc1NC(=O)Nc1cccc(CNc2nccnc2Cl)c1	7.86 µM	9.37 µM	8.72 µM	16.4 µM	1.88	
Cc1cccc(NC(=O)Nc2cccc(CNc3nccnc3Cl)c2)c1	11.2 µM	14.6 µM	9.57 µM	28.3 µM	2.96	
O=C(Nc1cccc(CNc2nccnc2Cl)c1)Nc1cccc(C(F)(F)F)c1	6.21 µM	7.29 µM	5.08 µM	28.7 µM	5.64	
CC(C)(C)c1ccc(NC(=O)Nc2cccc(CNc3nccnc3Cl)c2)cc1	7.55 µM	4.82 µM	6.01 µM	15.3 µM	2.54	
O=C(Nc1cccc(CNc2nccnc2Cl)c1)Nc1ccccc1Cl	8.56 µM	7.13 µM	6.68 µM	28.1 µM	4.21	
COc1ccccc1NC(=O)Nc1cccc(CNc2nccnc2Cl)c1	13.7 µM	12.2 µM	10.4 µM	18.2 µM	1.74	
O=C(Nc1cccc(CNc2nccnc2Cl)c1)Nc1ccc(F)c(Cl)c1	6.75 µM	5.02 µM	4.99 µM	24.7 µM	4.94	
CNC(=O)c1cc(Oc2ccc(NC(=O)Nc3ccc(Cl)c(C(F)(F)F)c3)c(F)c2)ccn1 [REGORAFENIB]	10.4 µM	9.46 µM	5.98 µM	12.9 µM	2.16	Activity [6]: Active; Activity [7]: Active; Activity [8]: Active; Activity [9]: Active; Activity [10]: Active; Activity [11]: Active; Activity [12]: Active; Cmax [13]: 3100 ng/mL; Tmax [14]: 8.07 h; AUC(0-t) at 48 h [15]: 50700 ng·h/mL; AUMC [16]: 737185 hr2.ng/ml; Ka [17]: 0.138 h⁻¹; CL/F [18]: 0.986 mL/min; half-life [19]: 5.06 h; MRT last [20]: 7.29 h
Cc1ccc(NC(=O)Nc2cccc(CNc3nccnc3Cl)c2)cc1	11.5 µM	11.9 µM	9.82 µM	20.1 µM	2.05	
O=C(Nc1cccc(CNc2nccnc2Cl)c1)NC1CCCC1	18.4 µM	23.4 µM	> 40 µM	> 40 µM		
O=C(Nc1cccc(Cl)c1)Nc1cccc(CNc2nccnc2Cl)c1	9.14 µM	5.33 µM	6.81 µM	21.4 µM	3.14	
COc1ccc(NC(=O)Nc2cccc(CNc3nccnc3Cl)c2)cc1	12 µM	9.24 µM	9.82 µM	20.9 µM	2.13	
CS(=O)(=O)c1ccc(NC(=O)Nc2cccc(CNc3nccnc3Cl)c2)cc1	15.1 µM	12.3 µM	29.3 µM	> 40 µM		
CCc1cccc(CC)c1NC(=O)Nc1cccc(CNc2nccnc2Cl)c1	10.8 µM	6.13 µM	6.39 µM	18.7 µM		
Cc1ccc(NC(=O)Nc2cccc(CNc3nccnc3Cl)c2)cc1Cl	11.3 µM	17.5 µM	7.39 µM	21.5 µM	2.91	
Cc1ccc(NC(=O)Nc2cccc(CNc3nccnc3Cl)c2)cc1C	10.7 µM	9.87 µM	8.93 µM	12.8 µM	1.43	
CN(C)c1ccc(NC(=O)Nc2cccc(CNc3nccnc3Cl)c2)cc1	> 40 µM	11.5 µM	20.2 µM	> 40 µM		
O=C(Nc1ccc(Cl)cc1)Nc1cccc(CNc2nccnc2Cl)c1	8.35 µM	4.98 µM	5.47 µM	19.4 µM	3.54	
Nc1ccn([C@@H]2O[C@H](CO)[C@@H](O)C2(F)F)c(=O)n1 [GEMCITABINE]				21.5 µM	2.12	
O=C(Nc1cccc(CNc2nccnc2Cl)c1)Nc1ccccc1F	10.5 µM	6.44 µM	7.45 µM	25.1 µM	3.37	
O=C(Nc1cccc(CNc2nccnc2Cl)c1)Nc1ccc(Cl)cc1Br	6.72 µM	7.48 µM	6.65 µM	24 µM	3.61	
O=C(Nc1ccccc1)Nc1cccc(CNc2nccnc2Cl)c1	15.6 µM	16.3 µM	19.8 µM	36.2 µM	1.83	
O=C(Nc1cccc(CNc2nccnc2Cl)c1)Nc1cccc2ccccc12	> 40 µM	32.7 µM	> 40 µM	> 40 µM		
O=C(Nc1cccc(CNc2nccnc2Cl)c1)Nc1ccc(Cl)c(Cl)c1	6.17 µM	4.97 µM	5.21 µM	27.2 µM	5.22	
O=C(Nc1cccc(CNc2nccnc2Cl)c1)NC1CCCCC1	> 40 µM	> 40 µM	> 40 µM	> 40 µM		
Cc1ccccc1NC(=O)Nc1cccc(CNc2nccnc2Cl)c1	15.3 µM	14 µM	13.6 µM	33.6 µM	2.47	
O=C(Nc1cccc(CNc2nccnc2Cl)c1)Nc1ccc(Cl)cc1Cl	7.23 µM	6.43 µM	5.74 µM	25.4 µM	4.42	
Cc1ccc(NC(=O)Nc2cccc(CNc3nccnc3Cl)c2)c(C)c1	9.29 µM	10.1 µM	9.23 µM	23.8 µM	2.58	
CCOc1ccc(NC(=O)Nc2cccc(CNc3nccnc3Cl)c2)cc1	7.05 µM	7.24 µM	9.08 µM	30.5 µM	3.36	
